Measurements: ChEMBL document CHEMBL1135893, “Synthesis and mode of action of hydrophobic derivatives of the glycopeptide antibiotic eremomycin and des-(N-methyl-D-leucyl)eremomycin against glycopeptide-sensitive and -resistant bacteria” (J Med Chem, 2002)

What was measured:
Staphylococcus aureus [1] = assay: Antibacterial activity evaluated as minimum inhibitory concentration against 3797 Staphylococcus aureus (GISA); assay type: functional; set-up: unit not given beside the values
Method in brief: (§1)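 Broth microdilution in Mueller Hinton broth per NCCLS procedure; repeat results usually identical, always within 2-fold. GISA strains 3797 (HIP-5836 New Jersey) and 3798 (HIP-5827 Michigan); 533 S. epidermidis and 602 S. haemolyticus are clinical isolates; vancomycin-resistant enterococci have confirmed genotype.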

Enterococcus faecalis [2] = assay: Antibacterial activity evaluated as minimum inhibitory concentration against 559 Enterococcus faecalis (GSE); assay type: functional; set-up: unit not given beside the values; method in brief: as §1
[3] = system: Staphylococcus haemolyticus; assay: Antibacterial activity evaluated as minimum inhibitory concentration against 602 Staphylococcus haemolyticus; set-up: unit not given beside the values
Enterococcus faecalis [4] = assay: Antibacterial activity evaluated as minimum inhibitory concentration against 560 Enterococcus faecalis (GRE); assay type: functional; method in brief: as §1
[5] = system: Staphylococcus epidermidis; assay: Antibacterial activity evaluated as minimum inhibitory concentration against 533 Staphylococcus epidermidis; assay type: functional; method in brief: as §1
Staphylococcus aureus [6] = assay: Antibacterial activity evaluated as minimum inhibitory concentration against 3798 Staphylococcus aureus (GISA); assay type: functional; set-up: unit not given beside the values; method in brief: as §1
Enterococcus faecium [7] = assay: Antibacterial activity evaluated as minimum inhibitory concentration against 568 Enterococcus faecium (GSE); assay type: functional; method in brief: as §1
Enterococcus faecium [8] = assay: Antibacterial activity evaluated as minimum inhibitory concentration against 569 Enterococcus faecium (GRE); assay type: functional; method in brief: as §1
Nucleic Acid [9] = assay: Ratio UDP-MurNAc-tetrapeptide to UDP-MurNAc-Pentapeptide; assay type: nucleic-acid assay
Nucleic Acid [10] = assay: Inhibition of the peptidoglycan synthesis in the absence of dipeptide bonding using UDP-MurNAc-tetrapeptide; assay type: nucleic-acid assay
Method in brief: (§2)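 Peptidoglycan synthesis run on filter plates with E. coli OV58 (pTA9) membranes, UDP-MurNAc-pentapeptide or UDP-MurNAc-tetrapeptide plus UDP-N-acetyl-[14C]-D-glucosamine as substrates; radiolabel incorporation into peptidoglycan measured. IC50 from at least six drug concentrations in duplicate, fitted by four-parameter logistic nonlinear regression.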

Nucleic Acid [11] = assay: Inhibition of the peptidoglycan synthesis in the absence of dipeptide bonding using UDP-MurNAc-pentapeptide; assay type: nucleic-acid assay; method in brief: as §2

| Compound | MIC (Staphylococcus aureus [1]) | MIC (Enterococcus faecalis [2]) | MIC [3] | MIC (Enterococcus faecalis [4]) | MIC [5] | MIC (Staphylococcus aureus [6]) | MIC (Enterococcus faecium [7]) | MIC (Enterococcus faecium [8]) | Ratio (Nucleic Acid [9]) | IC50 (Nucleic Acid [10]) [nM] | IC50 (Nucleic Acid [11]) [nM] |
| --- | --- | --- | --- | --- | --- | --- | --- | --- | --- | --- | --- |
| CCCCCCCCCCN[C@]1(C)C[C@H](O[C@@H]2[C@H](Oc3c4cc5cc3Oc3ccc(cc3Cl)[C@@H](O)[C@@H](N)C(=O)N[C@@H](CC(N)=O)C(=O)N[C@H]5C(=O)N[C@H]3C(=O)N[C@H](C(=O)N[C@H](C(=O)O)c5cc(O)cc(O)c5-c5cc3ccc5O)[C@H](O[C@H]3C[C@@](C)(N)[C@@H](O)[C@@H](C)O3)c3cccc(c3)O4)O[C@@H](CO)[C@H](O)[C@H]2O)O[C@H](C)[C@@H]1O | 8 | 8 | 8 | 16 | 4 | 16 | 8 | 16 | – | – | – |
| CN[C@H](CC(C)C)C(=O)N[C@H]1C(=O)N[C@@H](CC(N)=O)C(=O)N[C@H]2C(=O)N[C@H]3C(=O)N[C@H](C(=O)N[C@H](C(=O)O)c4cc(O)c(CNCc5ccc(-c6ccc(Cl)cc6)cc5)c(O)c4-c4cc3ccc4O)[C@H](O[C@H]3C[C@@](C)(N)[C@@H](O)[C@@H](C)O3)c3cccc(c3)Oc3cc2cc(c3O[C@@H]2O[C@@H](CO)[C@H](O)[C@@H](O)[C@@H]2O[C@H]2C[C@@](C)(N)[C@@H](O)[C@@H](C)O2)Oc2ccc(cc2Cl)[C@H]1O | 2 | 1 | 0.25 | 16 | 0.5 | 2 | 1 | 8 | – | – | – |
| CN[C@@H](CC(C)C)C(=O)N[C@H]1C(=O)N[C@@H](CC(N)=O)C(=O)N[C@H]2C(=O)N[C@H]3C(=O)N[C@H](C(=O)N[C@H](C(=O)O)c4cc(O)cc(O)c4-c4cc3ccc4O)[C@H](O[C@H]3C[C@@](C)(N)[C@@H](O)[C@@H](C)O3)c3cccc(c3)Oc3cc2cc(c3O[C@@H]2O[C@@H](CO)[C@H](O)[C@@H](O)[C@@H]2O[C@H]2C[C@@](C)(N)[C@@H](O)[C@@H](C)O2)Oc2ccc(cc2Cl)[C@H]1O | – | – | – | – | – | – | – | – | > 2300 | > 640000 | 300 |
| C[C@H]1O[C@@H](O[C@@H]2[C@H](Oc3c4cc5cc3Oc3ccc(cc3Cl)[C@@H](O)[C@@H](N)C(=O)N[C@@H](CC(N)=O)C(=O)N[C@H]5C(=O)N[C@H]3C(=O)N[C@H](C(=O)N[C@H](C(=O)O)c5cc(O)cc(O)c5-c5cc3ccc5O)[C@H](O[C@H]3C[C@@](C)(N)[C@@H](O)[C@@H](C)O3)c3cccc(c3)O4)O[C@@H](CO)[C@H](O)[C@H]2O)C[C@@](C)(NCc2ccc(-c3ccc(Cl)cc3)cc2)[C@H]1O | 8 | 4 | 4 | 8 | 4 | 8 | 4 | 8 | 1.2 | 9200 | 7700 |
| CCCCCCCCCCNC(=O)[C@H]1NC(=O)[C@H]2NC(=O)[C@H](NC(=O)[C@@H]3NC(=O)[C@H](CC(N)=O)NC(=O)[C@H](NC(=O)[C@@H](CC(C)C)NC)[C@H](O)c4ccc(c(Cl)c4)Oc4cc3cc(c4O[C@@H]3O[C@@H](CO)[C@H](O)[C@@H](O)[C@@H]3O[C@H]3C[C@@](C)(N)[C@@H](O)[C@@H](C)O3)Oc3cccc(c3)[C@H]2O[C@H]2C[C@@](C)(N)[C@@H](O)[C@@H](C)O2)c2ccc(O)c(c2)-c2c(O)cc(O)cc21 | 4 | 1 | 0.13 | 4 | 0.13 | 4 | 0.5 | 2 | 5 | 6400 | 1300 |
| C[C@H]1O[C@@H](O[C@@H]2[C@H](Oc3c4cc5cc3Oc3ccc(cc3Cl)[C@@H](O)[C@@H](N)C(=O)N[C@@H](CC(N)=O)C(=O)N[C@H]5C(=O)N[C@H]3C(=O)N[C@H](C(=O)N[C@H](C(=O)O)c5cc(O)cc(O)c5-c5cc3ccc5O)[C@H](O[C@H]3C[C@@](C)(N)[C@@H](O)[C@@H](C)O3)c3cccc(c3)O4)O[C@@H](CO)[C@H](O)[C@H]2O)C[C@@](C)(N)[C@H]1O | 64 | 16 | 16 | >128 | 16 | 64 | 16 | >128 | – | – | – |
| CN[C@H](CC(C)C)C(=O)N[C@H]1C(=O)N[C@@H](CC(N)=O)C(=O)N[C@H]2C(=O)N[C@H]3C(=O)N[C@H](C(=O)N[C@H](C(=O)O)c4cc(O)cc(O)c4-c4cc3ccc4O)[C@H](O[C@H]3C[C@@](C)(N)[C@@H](O)[C@@H](C)O3)c3cccc(c3)Oc3cc2cc(c3O[C@@H]2O[C@@H](CO)[C@H](O)[C@@H](O)[C@@H]2O[C@H]2C[C@@](C)(NCc3ccc(-c4ccc(Cl)cc4)cc3)[C@@H](O)[C@@H](C)O2)Oc2ccc(cc2Cl)[C@H]1O | 4 | 4 | 4 | 8 | 2 | 4 | 2 | 4 | – | – | – |
| CN[C@@H](CC(C)C)C(=O)N[C@H]1C(=O)N[C@@H](CC(N)=O)C(=O)N[C@H]2C(=O)N[C@H]3C(=O)N[C@H](C(=O)N[C@H](C(=O)O)c4cc(O)cc(O)c4-c4cc3ccc4O)[C@H](O[C@H]3C[C@@](C)(N)[C@@H](O)[C@@H](C)O3)c3cccc(c3)Oc3cc2cc(c3O[C@@H]2O[C@@H](CO)[C@H](O)[C@@H](O)[C@@H]2O[C@H]2C[C@@](C)(NCc3ccc(-c4ccc(Cl)cc4)cc3)[C@@H](O)[C@@H](C)O2)Oc2ccc(cc2Cl)[C@H]1O | – | – | – | – | – | – | – | – | 23 | 2700 | 120 |
| CCCCCCCCCCNC(=O)[C@H]1NC(=O)[C@H]2NC(=O)[C@H](NC(=O)[C@@H]3NC(=O)[C@H](CC(N)=O)NC(=O)[C@H](N)[C@H](O)c4ccc(c(Cl)c4)Oc4cc3cc(c4O[C@@H]3O[C@@H](CO)[C@H](O)[C@@H](O)[C@@H]3O[C@H]3C[C@@](C)(N)[C@@H](O)[C@@H](C)O3)Oc3cccc(c3)[C@H]2O[C@H]2C[C@@](C)(N)[C@@H](O)[C@@H](C)O2)c2ccc(O)c(c2)-c2c(O)cc(O)cc21 | 4 | 2 | 1 | 4 | 0.5 | 8 | 2 | 2 | – | – | – |
| CN[C@H](CC(C)C)C(=O)N[C@H]1C(=O)N[C@@H](CC(N)=O)C(=O)N[C@H]2C(=O)N[C@H]3C(=O)N[C@H](C(=O)N[C@H](C(=O)O)c4cc(O)cc(O)c4-c4cc3ccc4O)[C@H](O[C@H]3C[C@@](C)(N)[C@@H](O)[C@@H](C)O3)c3cccc(c3)Oc3cc2cc(c3O[C@@H]2O[C@@H](CO)[C@H](O)[C@@H](O)[C@@H]2O[C@H]2C[C@@](C)(N)[C@@H](O)[C@@H](C)O2)Oc2ccc(cc2Cl)[C@H]1O | 8 | 0.25 | 0.25 | >128 | 0.25 | 8 | 0.25 | >128 | – | – | – |
| CN[C@H](CC(C)C)C(=O)N[C@H]1C(=O)N[C@@H](CC(N)=O)C(=O)N[C@H]2C(=O)N[C@H]3C(=O)N[C@H](C(=O)N[C@H](C(=O)NCc4ccc(-c5ccc(Cl)cc5)cc4)c4cc(O)cc(O)c4-c4cc3ccc4O)[C@H](O[C@H]3C[C@@](C)(N)[C@@H](O)[C@@H](C)O3)c3cccc(c3)Oc3cc2cc(c3O[C@@H]2O[C@@H](CO)[C@H](O)[C@@H](O)[C@@H]2O[C@H]2C[C@@](C)(N)[C@@H](O)[C@@H](C)O2)Oc2ccc(cc2Cl)[C@H]1O | 4 | 2 | 1 | 4 | 2 | 4 | 1 | 4 | – | – | – |
| CCCCCCCCCCNCc1c(O)cc2c(c1O)-c1cc(ccc1O)[C@H]1NC(=O)[C@@H]3NC(=O)[C@H](CC(N)=O)NC(=O)[C@H](NC(=O)[C@@H](CC(C)C)NC)[C@H](O)c4ccc(c(Cl)c4)Oc4cc3cc(c4O[C@@H]3O[C@@H](CO)[C@H](O)[C@@H](O)[C@@H]3O[C@H]3C[C@@](C)(N)[C@@H](O)[C@@H](C)O3)Oc3cccc(c3)[C@@H](O[C@H]3C[C@@](C)(N)[C@@H](O)[C@@H](C)O3)[C@H](NC1=O)C(=O)N[C@@H]2C(=O)O | 2 | 0.5 | 0.25 | 8 | 0.25 | 2 | 0.5 | 8 | – | – | – |
| C[C@H]1O[C@@H](O[C@@H]2[C@H](Oc3c4cc5cc3Oc3ccc(cc3Cl)[C@@H](O)[C@@H](N)C(=O)N[C@@H](CC(N)=O)C(=O)N[C@H]5C(=O)N[C@H]3C(=O)N[C@H](C(=O)N[C@H](C(=O)NCc5ccc(-c6ccc(Cl)cc6)cc5)c5cc(O)cc(O)c5-c5cc3ccc5O)[C@H](O[C@H]3C[C@@](C)(N)[C@@H](O)[C@@H](C)O3)c3cccc(c3)O4)O[C@@H](CO)[C@H](O)[C@H]2O)C[C@@](C)(N)[C@H]1O | 8 | 4 | 4 | 4 | 4 | 8 | 4 | 2 | – | – | – |
